From ChEMBL document CHEMBL2407024, “Antimicrobial activity of imidazo[1,5-a]quinoxaline derivatives with pyridinium moiety” (Eur J Med Chem, 2013)
In brackets after ≈: the same amount, converted by molar mass. Non-standard residues stand in square brackets, D forms with d. Residues, ends and D or L forms follow the SMILES beside them. Orn = NCCC[C@H](N)C(=O)O

Experiments:
Aspergillus niger [1] = test: Antifungal activity against Aspergillus niger BKMF-1119 measured every 24 hrs for 14 days by conventional dilution method; type: functional
Procedure, shortened: (§1)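 Dilution assay in Sabouraud dextrose broth, inoculum 2 × 10^3–4 cfu/ml. MIC is the lowest concentration with no visible growth after 14 days of incubation. Run alongside a positive growth control and standard drug controls. Tests in duplicate, repeated twice.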

[2] = system: Trichophyton mentagrophytes; test: Antifungal activity against Trichophyton mentagrophytes measured every 24 hrs for 14 days by conventional dilution method; type: functional; procedure, shortened: as §1
Candida albicans [3] = test: Antifungal activity against Candida albicans 885-653 measured every 24 hrs for 14 days by conventional dilution method; type: functional; procedure, shortened: as §1
Pseudomonas aeruginosa [4] = test: Antibacterial activity against Pseudomonas aeruginosa 9027 measured every 24 hrs for 5 days by conventional dilution method; type: functional
Procedure, shortened: (§2)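 Broth dilution in nutrient broth, inoculum 3 × 10⁵ cfu/ml. MIC is the lowest concentration showing no growth, read visually every 24 h over 5 days. Run alongside a positive growth control and standard drug controls. Tests in duplicate, repeated twice.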

Staphylococcus aureus [5] = test: Antibacterial activity against Staphylococcus aureus 209p measured every 24 hrs for 5 days by conventional dilution method; type: functional; procedure, shortened: as §2
Escherichia coli [6] = test: Antibacterial activity against Escherichia coli F-50 measured every 24 hrs for 5 days by conventional dilution method; type: functional; procedure, shortened: as §2
Bacillus cereus [7] = test: Antibacterial activity against Bacillus cereus 8035 measured every 24 hrs for 5 days by conventional dilution method; type: functional; procedure, shortened: as §2
[8] = Acute toxicity in ip dosed mouse; type: organism-based; conditions: in vivo
Procedure, shortened: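 Mice; each compound given at 5 dose levels, 10 animals per dose (n = 50 per compound). Animals observed for 72 h; toxicity expressed as average lethal dose (LD50) calculated from mortality across dose groups.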

Candida albicans [9] = test: Fungicidal activity against Candida albicans 885-653 after 6 hrs; type: functional; conditions: 885-653, 6 h
Procedure, shortened: (§3)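 Tubes of test compound (5 to 500 per ml, 1 mL in nutrient agar) with fungi were incubated at 26 °C for 6 h. Inocula were then prepared in Sabouraud dextrose broth and incubated at 26 °C. The fungicidal concentration is the one giving total cell death.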

Pseudomonas aeruginosa [10] = test: Bactericidal activity against Pseudomonas aeruginosa 9027 after 4 hrs; type: functional; conditions: Pseudomonas aeruginosa, 9027, 4 h
Procedure, shortened: (§4)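 Tubes contained 1 mL test compound in nutrient agar, 5 to 500 per ml. Bacteria in normal saline broth (3 × 10⁵ cfu/ml, 1 mL) were added and held 4 h, then transferred onto meal-peptone agar plates and incubated at 37 °C. MBC is the dilution giving total cell death.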

Bacillus cereus [11] = test: Bactericidal activity against Bacillus cereus 8035 after 4 hrs; type: functional; conditions: Bacillus cereus, 8035, 4 h; procedure, shortened: as §4
Staphylococcus aureus [12] = test: Bactericidal activity against Staphylococcus aureus 209p after 4 hrs; type: functional; procedure, shortened: as §4
[13] = system: Trichophyton mentagrophytes; test: Fungicidal activity against Trichophyton mentagrophytes after 6 hrs; type: functional; procedure, shortened: as §3
Aspergillus niger [14] = test: Fungicidal activity against Aspergillus niger BKMF-1119 after 6 hrs; type: functional; conditions: BKMF-1119, 6 h; procedure, shortened: as §3
Escherichia coli [15] = test: Bactericidal activity against Escherichia coli F-50 after 4 hrs; type: functional; conditions: F-50, 4 h; procedure, shortened: as §4

Row | MIC (Aspergillus niger [1]) [µg/mL] | MIC [2] [µg/mL] | MIC (Candida albicans [3]) [µg/mL] | MIC (Pseudomonas aeruginosa [4]) [µg/mL] | MIC (Staphylococcus aureus [5]) [µg/mL] | MIC (Escherichia coli [6]) [µg/mL] | MIC (Bacillus cereus [7]) [µg/mL] | Compound | LD50 [8] [mg/kg] | MFC (Candida albicans [9]) [µg/mL] | MBC (Pseudomonas aeruginosa [10]) [µg/mL] | MBC (Bacillus cereus [11]) [µg/mL] | MBC (Staphylococcus aureus [12]) [µg/mL] | MFC [13] [µg/mL] | MFC (Aspergillus niger [14]) [µg/mL] | MBC (Escherichia coli [15]) [µg/mL]
1 | > 500 | > 500 | 15.6 | > 500 | 12.5 | > 500 | 62.5 | CCCCCCn1c(=O)c2c(-c3ccccc3)nc(-c3ccc[n+](Cc4cccc(C[n+]5cccc(-c6nc(-c7ccccc7)c7c(=O)n(CCCCCC)c8ccccc8n67)c5)c4)c3)n2c2ccccc21.[Br-].[Br-] |  |  |  |  |  |  |  | 
2 | > 500 | > 500 | 250 | > 500 | 125 | > 500 | > 500 | O=c1c2c(-c3ccccc3)nc3n2c2ccccc2n1CCCCCCCCCCn1c(=O)c2c(-c4ccccc4)nc(n2c2ccccc21)-c1ccc[n+](c1)Cc1cccc(c1)C[n+]1cccc-3c1.[Br-].[Br-] |  |  |  |  |  |  |  | 
3 | > 500 | 500 | 62.5 | > 500 | 31.3 | > 500 | 125 | Cn1c(=O)c2c(-c3ccccc3)nc(-c3ccc[n+](Cc4ccccc4)c3)n2c2ccccc21.[Cl-] |  |  |  |  |  |  |  | 
4 | > 500 | > 500 | > 500 | > 500 | 62.5 | > 500 | 125 | CCCn1c(=O)c2c(-c3ccccc3)nc(-c3ccc[n+](Cc4ccccc4)c3)n2c2ccccc21.[Cl-] |  |  |  |  |  |  |  | 
5 | > 500 | 500 | 3.9 | > 500 | 1.95 | > 500 | 12.5 | CCCCCCCCCn1c(=O)c2c(-c3ccccc3)nc(-c3ccc[n+](Cc4ccccc4)c3)n2c2ccccc21.[Cl-] |  | 500 | > 500 | > 500 | 50 | > 500 | > 500 | > 500
6 | > 500 | > 500 | > 500 | > 500 | 500 | > 500 | > 500 | CCCCCCCCCCCCCCCCCCn1c(=O)c2c(-c3ccccc3)nc(-c3ccc[n+](Cc4ccccc4)c3)n2c2ccccc21.[Cl-] |  |  |  |  |  |  |  | 
7 |  | 3.13 (≈ 9.08 µM) | 0.39 (≈ 1.13 µM) |  |  |  |  | Clc1ccccc1C(c1ccccc1)(c1ccccc1)n1ccnc1 [CLOTRIMAZOLE] |  | 0.39 (≈ 1.13 µM) |  |  |  | 3.13 (≈ 9.08 µM) |  | 
8 |  |  |  |  |  |  |  | CC(C)C[C@@H]1NC(=O)[C@H](CCCN)NC(=O)[C@H](C(C)C)NC(=O)[C@@H]2CCCN2C(=O)[C@@H](Cc2ccccc2)NC(=O)[C@H](CC(C)C)NC(=O)[C@H](CCCN)NC(=O)[C@H](C(C)C)NC(=O)[C@@H]2CCCN2C(=O)[C@@H](Cc2ccccc2)NC1=O [GRAMICIDIN S] (cyclo(L[dF]PV[Orn]L[dF]PV[Orn])) | 26 |  |  |  |  |  |  | 

Row | Compound | MIC (Aspergillus niger [1]) [µg/mL] | MIC [2] [µg/mL] | MIC (Candida albicans [3]) [µg/mL] | MIC (Pseudomonas aeruginosa [4]) [µg/mL] | MIC (Staphylococcus aureus [5]) [µg/mL] | MIC (Escherichia coli [6]) [µg/mL] | MIC (Bacillus cereus [7]) [µg/mL] | LD50 [8] [mg/kg] | MFC (Candida albicans [9]) [µg/mL] | MBC (Pseudomonas aeruginosa [10]) [µg/mL] | MBC (Bacillus cereus [11]) [µg/mL] | MBC (Staphylococcus aureus [12]) [µg/mL] | MFC [13] [µg/mL] | MFC (Aspergillus niger [14]) [µg/mL] | MBC (Escherichia coli [15]) [µg/mL]
9 | CCCCCCCCCn1c(=O)c2c(-c3ccccc3)nc(-c3ccc[n+](Cc4cccc(C[n+]5cccc(-c6nc(-c7ccccc7)c7c(=O)n(CCCCCCCCC)c8ccccc8n67)c5)c4)c3)n2c2ccccc21.[Br-].[Br-] | > 500 | 500 | 7.8 | > 500 | 3.9 | 500 | 15.6 | 108 |  |  |  |  |  |  | 
10 | C[C@@H]1[C@H](O)[C@@H](C)/C=C/C=C/C=C/C=C/C=C/C=C/C=C/[C@H](O[C@@H]2O[C@H](C)[C@@H](O)[C@H](N)[C@@H]2O)C[C@@H]2O[C@](O)(C[C@@H](O)C[C@@H](O)[C@H](O)CC[C@@H](O)C[C@@H](O)CC(=O)O[C@H]1C)C[C@H](O)[C@H]2C(=O)O [AMPHOTERICIN B] | 20 (≈ 21.6 µM) | 3.13 (≈ 3.39 µM) | 0.97 (≈ 1.05 µM) |  |  |  |  | 27.7 | 50 (≈ 54.1 µM) |  |  |  | 250 (≈ 271 µM) | 250 (≈ 271 µM) | 
11 | O=C(O)c1cn(C2CC2)c2cc(N3CCNCC3)c(F)cc2c1=O [CIPROFLOXACIN] |  |  |  |  | 0.25 (≈ 0.754 µM) |  | 0.25 (≈ 0.754 µM) |  |  | 0.5 (≈ 1.51 µM) | 0.25 (≈ 0.754 µM) | 0.25 (≈ 0.754 µM) |  |  | 0.5 (≈ 1.51 µM)
12 | CCn1cc(C(=O)O)c(=O)c2cc(F)c(N3CCNCC3)cc21 [NORFLOXACIN] |  |  |  | 3 (≈ 9.39 µM) | 2.42 (≈ 7.58 µM) | 1.5 (≈ 4.7 µM) | 7.8 (≈ 24.4 µM) |  |  | 5 (≈ 15.7 µM) | 12.5 (≈ 39.1 µM) | 5 (≈ 15.7 µM) |  |  | 5 (≈ 15.7 µM)
13 | CC1COc2c(N3CCN(C)CC3)c(F)cc3c(=O)c(C(=O)O)cn1c23 (stereo unspecified) [OFLOXACIN] |  |  |  | 3.1 (≈ 8.58 µM) | 0.97 (≈ 2.68 µM) |  | 1.5 (≈ 4.15 µM) |  |  |  |  |  |  |  | 
